Compound activity as filed in PubChem BioAssay.
A selection: hits, their analogues and other compounds. The true share with any hit is near 4.9%.
NF-kB neuron act: activators of NF-kB expression in neurons, primary screen, cell-based, HTS | 190,000 tested, 1.6% active | fold change at 12.5 µM | AID 1239, 2008 | human neuronal cells, NF-kB reporter expression; stronger effect = higher value; in the data active = fold change above about 3.3
APP 5'UTR act: activators of APP 5'UTR luciferase reporter, primary screen, SH-SY5Y cells | activation, % at 2 µM | 190,000 tested, 1% active | AID 1276, 2008 | SH-SY5Y APP 5'UTR luciferase reporter, luminescence; zero percent = DMSO vehicle wells;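 active = activation above a set limit, based on mean plus 3 SD of controls, cut at about 140% in these data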
STAT1 inh: STAT1 signaling inhibitors, primary screen, cell-based, HTS, luciferase reporter; NIH 3T3 STAT1-luciferase reporter, IFN-gamma, luminescence; inhibition, % at 5.5 µM; 200,000 tested, 0.35% active;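 active = inhibition above a set limit, the mean inhibition across all tested compounds plus 3 SD, cut at about 34% in these data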;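 also: 0% = IFN-gamma with DMSO and 100% = IFN-gamma with 300 µM nifuroxazide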
STAT3 act: IL-6 driven STAT3 reporter potentiators, primary screen, U3A cells, luciferase, luminescence, MLSCN library | IL-6 STAT3-luciferase reporter; 100% = signal with IL-6 EC80 alone | activation (% of control), % at 5.6 µM | 190,000 tested, 0.91% active | AID 871, 2007;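 active = activation above the screen-wide mean of compound activation plus 3 SD, cut at about 130% in these data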;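 also: 0% = background luminescence of wells with medium and substrate only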
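System – human U3A cells carrying STAT3-luciferase construct · Probe or stimulus – Interleukin-6, 33 ng/mL · Schedule – compound 1 h, then IL-6 6 h at 37 °C · Signal – luminescence from STAT3-driven luciferase reporter · Evaluation – percent of IL-6-only median luminescence · Benchmarks – IL-6-only high control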
STAT3 inh: IL-6 driven STAT3 reporter inhibitors, primary screen, U3A cells, luciferase, luminescence, MLSCN library; IL-6 STAT3-luciferase reporter; host cell line lacks STAT1; inhibition, % at 5.5 µM; 190,000 tested, 0.89% active;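 active = inhibition above the mean inhibition across all screened compounds plus 3 SD, cut at about 44% in these data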;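 also: 0% = DMSO only wells and 100% = 100 µM nifuroxazide control wells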
STAT1 activator: STAT1 signaling activators, primary screen, cell-based, HTS, luciferase reporter. activation (% of control), % at 5.5 µM. AID 932, 2007. 200,000 tested, 2.6% active. NIH 3T3 STAT1-luciferase reporter, IFN-gamma, luminescence; 100% = IFN-gamma alone, no compound;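 active = activation above the screen-wide mean activation plus 3 SD, cut at about 130% in these data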;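 also: raw ratio to IFN-gamma control signal so 100% means no change and 0% no light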
* = called active by the depositor; nt = not tested or not shown.

SMILES	NF-kB neuron act	APP 5'UTR act	STAT1 inh	STAT3 act	STAT3 inh	STAT1 activator
CC(=O)c1ccc(Nc2ccc(-c3ccccc3F)nn2)cc1	6.9*	146*	-47	85	19	142*
COC(=O)CSc1nc2cc(OC)ccc2cc1C#N	14*	155*	-45	94	14	142*
CC(C)c1ccc(/C=N/Nc2ccc(C(=O)O)cc2)cc1	1.1	15	65*	29	84*	43
O=C(Nc1nsc(-c2ccccc2)n1)c1ccc(F)cc1	1.6	90	-33	83	28	129*
CCCN1CCN(S(=O)(=O)c2ccc(OC)c(Br)c2)CC1	1.3	-5	-11	96	8	110
COc1ccc(N(CC(=O)N2CCC(Cc3ccccc3)CC2)S(C)(=O)=O)cc1	1.2	24	6	126	-28	93
CCCc1nc2c(c(=O)c3ccccc3n2C)c(=O)n1-c1ccc(F)cc1	1.2	5	-9	119	-27	108
COC(=O)C1CCN(C(=O)CCCOc2ccccc2)CC1	2.8	146*	-32	117	-18	132*
Cc1ccc(C(=O)Nc2ccc3c(c2)CCC3)o1	7.8*	119	-38	96	9	137*
O=c1c(-c2ccccc2)n[nH]c2ccccc12	3.4*	112	-27	93	16	124
CN(C)c1ccc(NC(=O)c2cccc(C(=O)Nc3ccc(N(C)C)cc3)n2)cc1	0.42	46	-21	97	7	119
Cc1ccc(-c2cc(=O)c3ccccc3[nH]2)cc1	1.7	14	-2	94	5	102
O=C(Nc1ccc2ccccc2c1)c1cccnc1	5*	125	-41	94	15	137*
O=C(CCCOc1ccccc1)N1CCN(c2ccccn2)CC1	2.9	153*	-26	98	5	129*
O=C(N/N=C/C=C\c1ccccc1[N+](=O)[O-])c1cccs1	5.2*	1	-1	89	17	101
CCN(CC)c1ccc(C(=O)Nc2cccc(F)c2)cc1	8.4*	181*	-30	77	35	127
CC(=O)Nc1nnc(SCc2ccc(C(=O)Nc3ccccc3F)cc2)s1	0.98	0	-3	91	13	102
CC(=O)Nc1nc(SCC(=O)NCc2ccc(F)cc2)[nH]c(=O)c1NC(=O)c1cccs1	1.1	20	-4	101	-2	104
CCn1nnc(NC(=O)c2ccc(C(C)(C)C)cc2)n1	3.7*	97	-17	84	25	117
N#Cc1c(NCCCO)nc(NCc2ccccc2)c2c1CCN(Cc1ccccc1)C2	3.3*	8	-1	102	2	101
COc1ccc2oc(C(=O)NCCC(C)C)c(C)c2c1	1	139*	-41	93	11	135*
O=C(Nc1cccc(Br)c1)c1ccc(OC2CSC2)cc1	3	149*	-31	96	8	128
CCOc1ccc2c(c1)OC(c1ccc(C)cc1)(C(F)(F)F)NC2=O (stereo unspecified)	4.2*	-95	-5	117	-23	105
CCOc1cc(/C=N/NC(=O)c2cccs2)cc([N+](=O)[O-])c1O	0.92	70	-33	94	11	129*
COc1ccccc1/C=C/C(=O)Nc1ccc(N2CCOCC2)cc1	0.97	3	0	89	18	99
SMILES	NF-kB neuron act	APP 5'UTR act	STAT1 inh	STAT3 act	STAT3 inh	STAT1 activator
CC(=O)Cn1nnc2sc(-c3ccccc3)cc2c1=O	1.7	50	-51	115	-18	146*
COc1ccc(C2=NOC(C(=O)Nc3cccnc3Cl)C2)cc1 (stereo unspecified)	1.2	-9	3	94	14	95
Nc1nc(Nc2ccc(Cl)cc2)nc2ccccc12	6*	115	24	50	62*	78
CC1CCCN(S(=O)(=O)c2ccc(S(=O)(=O)NC(C)c3cccs3)cc2)C1 (stereo unspecified)	1	0	3	101	-4	97
CCOC(=O)c1cc(C(C)=O)c(=O)[nH]c1C	1.1	222*	-5	99	4	104
COc1cccc(/C=N/n2c(-c3cccs3)n[nH]c2=S)c1	1.2	-21	6	98	4	95
Cc1cc(C)nc(N/N=C/c2cccc(Cl)c2)n1	1.2	65	-10	93	12	109
O=C(COc1ccccc1C(=O)c1cnn(-c2ccccc2)c1)Nc1ccc2ccccc2c1	1.6	61	-15	107	-9	113
Cc1[nH]c2ccccc2c1N=Nc1ccccc1C(=O)O	0.92	5	8	135*	-42	93
O=C(Nc1cccc(S(=O)(=O)N2CCCCC2)c1)c1ccc2c(=O)n3c(nc2c1)CCCCC3	0.53	-4	16	83	23	85
CCNC(=S)N1CCC(n2cnc3ccccc32)CC1	0.98	-10	2	97	8	96
CCOC(=O)c1ccc2nc(NC(=O)C(C)C)sc2c1	4.2*	122	-52	98	1	145*
Cc1ccc(-n2c(-c3ccc(Br)cc3)c[n+]3c2CCc2ccc4cccnc4c2-3)cc1	1.5	-3	39*	42	75*	65
O=c1c2ccccc2cnn1-c1nc2ccccc2[nH]1	0.22	-69	94*	9	107*	12
COc1ccc(-c2csc3ncn(CC(=O)N4CCOCC4)c(=O)c23)cc1	1.1	36	-4	104	2	104
Cc1c(Cl)cccc1NC(=O)c1cc(-c2ccccc2O)n[nH]1	1.6	70	-7	92	10	106
CCc1ccc(NC(=O)c2cnn3ccccc23)cc1	4*	135	78*	22	98*	30
Cc1ccc(-c2nc(CN(Cc3c(C)nn(C)c3C)C(C)C)c(C)o2)o1	1	-20	6	99	4	93
Nc1ncc(-n2cncn2)c(-c2ccc(Cl)cc2)n1	1.4	19	0	108	-2	99
CCOC(=O)c1[nH]c2c(c1C)C(=O)CC(c1ccco1)C2 (stereo unspecified)	6.4*	-96	-1	118	-22	102
Cc1ccsc1/C=N\NC(=O)c1ccc2c(c1)OCO2	4.3*	132	-24	94	9	121
CC(=O)Nc1ccc2nc(NC(=O)COc3cccc(C)c3)sc2c1	0.86	27	-10	106	5	109
O=C(Nc1nc2ccccc2s1)c1cc2c(s1)-c1ccccc1OC2	2	5	-24	103	5	122
COc1cc(NC(=O)c2cc3c(C)nc4ccccc4c3o2)cc(OC)c1OC	0.36	-1	2	85	24	98
Cc1cc(N2CCCCC2)n2ncc(-c3ccc(Cl)cc3)c2n1	1.1	38	-43	121	-22	139*
COc1ccc(NC(=S)c2ccc(N(C)C)cc2)cc1	2.8	135*	-54	81	25	149*
O=C(O)C1CC(=O)N(c2ccc(OCc3ccccc3)cc2)C1 (stereo unspecified)	1.2	-6	4	101	6	96
